Reference: ChEMBL document CHEMBL4028904, “Discovery of a Novel Series of Tankyrase Inhibitors by a Hybridization Approach” (J Med Chem, 2017)
pIC50: −log10 of the molar value.

Key:
Canis familiaris = experiment: Clearance in Beagle dog at 7 mg/kg, po measured up to 24 hrs postdose; assay type: ADME, organism-based, Canis lupus familiaris; settings: in vivo
[1] = target: Serine/threonine-protein kinase 16 (Homo sapiens) (UniProt O75716); experiment: Inhibition of TSF1 (unknown origin) at 10 uM after 60 mins in presence of [gamma-33P]-ATP by microplate scintillation counting
Serine/threonine-protein kinase 16 (Homo sapiens), sequence (O75716 whole entry): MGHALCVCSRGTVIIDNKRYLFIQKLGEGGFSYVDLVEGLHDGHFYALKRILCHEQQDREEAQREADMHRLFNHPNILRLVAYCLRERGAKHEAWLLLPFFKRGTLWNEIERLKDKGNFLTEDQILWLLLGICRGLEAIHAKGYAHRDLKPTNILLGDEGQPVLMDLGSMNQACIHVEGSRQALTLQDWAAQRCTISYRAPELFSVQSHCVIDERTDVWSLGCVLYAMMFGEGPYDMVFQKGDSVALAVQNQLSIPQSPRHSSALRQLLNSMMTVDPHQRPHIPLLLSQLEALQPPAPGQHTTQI
In short: (§1)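 A panel of 320 wild-type protein kinases was screened with the compound at 10 μM. Activity is reported as percent inhibition.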

[2] = target: Protein mono-ADP-ribosyltransferase PARP15 (Homo sapiens, UniProt Q460N3); experiment: Inhibition of human PARP15 using NAD+ as substrate by fluorescence assay
Protein mono-ADP-ribosyltransferase PARP15, sequence (Q460N3 whole entry): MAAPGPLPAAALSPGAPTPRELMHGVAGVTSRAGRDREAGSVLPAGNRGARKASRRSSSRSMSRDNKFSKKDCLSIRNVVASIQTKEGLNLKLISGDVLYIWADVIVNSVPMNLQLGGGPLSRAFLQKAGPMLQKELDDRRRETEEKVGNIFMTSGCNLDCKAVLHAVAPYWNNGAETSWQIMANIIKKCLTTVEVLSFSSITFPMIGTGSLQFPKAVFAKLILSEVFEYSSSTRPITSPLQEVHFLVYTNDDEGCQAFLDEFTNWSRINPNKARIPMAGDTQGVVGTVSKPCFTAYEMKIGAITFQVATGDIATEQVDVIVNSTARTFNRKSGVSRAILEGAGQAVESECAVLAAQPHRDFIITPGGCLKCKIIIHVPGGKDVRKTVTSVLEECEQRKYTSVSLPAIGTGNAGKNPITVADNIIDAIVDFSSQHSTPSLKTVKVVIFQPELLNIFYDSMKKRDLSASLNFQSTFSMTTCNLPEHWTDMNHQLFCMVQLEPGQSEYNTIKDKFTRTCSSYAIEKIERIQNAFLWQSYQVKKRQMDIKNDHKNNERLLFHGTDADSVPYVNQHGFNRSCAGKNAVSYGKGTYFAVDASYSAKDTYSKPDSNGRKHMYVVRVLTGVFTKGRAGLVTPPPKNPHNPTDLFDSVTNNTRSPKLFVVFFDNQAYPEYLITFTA

[3] = Drug excretion in Sprague-Dawley rat urine at 7 mg/kg, iv or 14 mg/kg, po measured up to 24 hrs by LC-MS/MS; assay type: ADME, organism-based; settings: in vivo
[4] = target: Protein mono-ADP-ribosyltransferase PARP3 (Homo sapiens, UniProt Q9Y6F1); experiment: Inhibition of human PARP3 using NAD+ as substrate by fluorescence assay
Protein mono-ADP-ribosyltransferase PARP3, sequence (Q9Y6F1 whole entry): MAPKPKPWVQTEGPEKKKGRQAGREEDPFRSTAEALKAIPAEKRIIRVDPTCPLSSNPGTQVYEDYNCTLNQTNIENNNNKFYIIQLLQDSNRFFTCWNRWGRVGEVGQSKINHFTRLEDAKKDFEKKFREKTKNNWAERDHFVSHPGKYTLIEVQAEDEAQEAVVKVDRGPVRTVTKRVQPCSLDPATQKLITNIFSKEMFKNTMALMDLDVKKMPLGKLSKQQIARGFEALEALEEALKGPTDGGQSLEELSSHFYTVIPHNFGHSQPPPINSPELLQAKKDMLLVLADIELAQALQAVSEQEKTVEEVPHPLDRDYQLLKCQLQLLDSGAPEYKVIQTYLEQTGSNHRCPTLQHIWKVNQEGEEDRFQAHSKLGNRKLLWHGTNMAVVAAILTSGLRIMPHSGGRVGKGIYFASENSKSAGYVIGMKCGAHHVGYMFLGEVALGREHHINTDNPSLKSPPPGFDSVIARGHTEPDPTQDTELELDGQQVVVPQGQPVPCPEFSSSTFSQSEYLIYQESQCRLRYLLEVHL

Cytochrome P450 3A4 = Cytochrome P450 3A4 (Homo sapiens, UniProt P08684); experiment: Inhibition of CYP3A4 in human liver microsomes using midazolam as substrate after 30 mins by LC-MS/MS analysis; assay type: ADME
Cytochrome P450 3A4, sequence (P08684 whole entry): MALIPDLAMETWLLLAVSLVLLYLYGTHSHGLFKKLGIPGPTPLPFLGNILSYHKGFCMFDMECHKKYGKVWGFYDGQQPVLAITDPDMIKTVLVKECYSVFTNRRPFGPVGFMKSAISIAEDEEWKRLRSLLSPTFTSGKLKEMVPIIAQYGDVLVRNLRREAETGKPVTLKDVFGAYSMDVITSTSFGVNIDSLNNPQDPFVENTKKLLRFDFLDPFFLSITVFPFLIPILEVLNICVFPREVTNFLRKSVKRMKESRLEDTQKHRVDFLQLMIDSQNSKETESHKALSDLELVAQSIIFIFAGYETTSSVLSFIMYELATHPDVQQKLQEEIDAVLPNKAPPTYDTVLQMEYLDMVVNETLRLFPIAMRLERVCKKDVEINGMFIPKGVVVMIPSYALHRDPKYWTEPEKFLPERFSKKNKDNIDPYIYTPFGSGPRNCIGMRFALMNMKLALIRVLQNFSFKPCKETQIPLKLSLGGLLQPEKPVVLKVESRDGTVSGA

COLO 320DM [5] = experiment: Antitumor activity against human COLO320DM cells xenografted in nude Balb/c mouse assessed as tumor growth inhibition at 60 mg/kg, po administered qd for 10 days measured on days 12, 17 and 21 post last dose; assay type: functional; settings: 240 h, read-out: TGI
In short: (§2)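 Tumor-bearing mice were randomized 2 days after inoculation into four groups: vehicle (1% starch, n = 4) and 15, 30 or 60 mg/kg (n = 5 each). Dosing was oral, once daily, for 10 days. Tumor size was measured by caliper on days 12, 17 and 21. Values are tumor volume reduction relative to vehicle-treated controls.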

[6] = Inhibition of CYP1A in human liver microsomes using ethoxyresorufin as substrate after 30 mins by LC-MS/MS analysis; assay type: ADME
[7] = target: Poly [ADP-ribose] polymerase 2 (Homo sapiens, UniProt Q9UGN5); experiment: Inhibition of human GST-tagged PARP2 (2 to 583 residues) expressed in baculovirus infected Sf9 cell expression system using NAD+ as substrate after 4 hrs by fluorescence assay
Poly [ADP-ribose] polymerase 2, sequence (Q9UGN5 whole entry, the tested form may be a part): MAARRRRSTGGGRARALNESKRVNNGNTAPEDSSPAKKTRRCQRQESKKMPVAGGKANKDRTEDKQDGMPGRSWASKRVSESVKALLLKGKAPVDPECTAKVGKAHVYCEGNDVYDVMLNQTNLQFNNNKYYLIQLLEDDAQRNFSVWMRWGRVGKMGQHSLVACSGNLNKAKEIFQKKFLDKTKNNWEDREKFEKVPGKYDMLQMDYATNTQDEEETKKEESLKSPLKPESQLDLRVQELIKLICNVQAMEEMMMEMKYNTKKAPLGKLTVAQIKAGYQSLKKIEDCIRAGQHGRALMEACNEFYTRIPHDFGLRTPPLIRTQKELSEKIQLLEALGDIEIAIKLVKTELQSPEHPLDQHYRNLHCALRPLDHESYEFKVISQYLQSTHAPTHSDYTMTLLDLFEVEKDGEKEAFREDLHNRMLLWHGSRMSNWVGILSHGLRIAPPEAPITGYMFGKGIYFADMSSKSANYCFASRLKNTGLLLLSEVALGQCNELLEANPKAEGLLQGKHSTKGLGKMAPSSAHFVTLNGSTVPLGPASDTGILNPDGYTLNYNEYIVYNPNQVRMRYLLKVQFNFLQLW

[8] = target: Dual specificity protein kinase CLK2 (Homo sapiens) (UniProt P49760); experiment: Inhibition of CLK2 (unknown origin) at 10 uM after 60 mins in presence of [gamma-33P]-ATP by microplate scintillation counting; in short: as §1
Dual specificity protein kinase CLK2 (Homo sapiens), sequence (P49760 whole entry, looked up): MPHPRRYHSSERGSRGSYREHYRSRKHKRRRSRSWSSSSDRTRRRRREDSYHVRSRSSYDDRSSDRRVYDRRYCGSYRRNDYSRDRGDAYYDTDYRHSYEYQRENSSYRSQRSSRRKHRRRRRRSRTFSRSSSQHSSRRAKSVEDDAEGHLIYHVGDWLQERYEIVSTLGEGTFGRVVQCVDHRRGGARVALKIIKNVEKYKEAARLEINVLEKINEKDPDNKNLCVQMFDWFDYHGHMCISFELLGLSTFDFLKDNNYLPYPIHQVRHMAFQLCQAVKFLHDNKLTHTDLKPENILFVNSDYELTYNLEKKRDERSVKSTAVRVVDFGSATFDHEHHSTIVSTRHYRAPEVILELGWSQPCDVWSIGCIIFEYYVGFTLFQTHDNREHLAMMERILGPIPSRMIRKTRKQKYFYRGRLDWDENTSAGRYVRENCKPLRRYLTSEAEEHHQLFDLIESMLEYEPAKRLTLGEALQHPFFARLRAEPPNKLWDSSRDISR

[9] = Cmax in Beagle dog at 7 mg/kg, po measured up to 24 hrs postdose; assay type: ADME, organism-based, Canis lupus familiaris; parameters: dose 7 mg/kg, route oral; settings: in vivo
[10] = Terminal half life in Beagle dog at 7 mg/kg, po measured up to 24 hrs postdose; assay type: ADME, organism-based, Canis lupus familiaris; settings: in vivo, read-out: beta t1/2 (converted)
[11] = Intrinsic clearance in human hepatocytes assessed per million cells at 3 uM measured up to 120 mins by LC-MS/MS analysis; assay type: ADME, cell-based, Hepatocyte; settings: read-out: CLH
P388 [12] = experiment: Antitumor activity against mouse P388 cells allografted in immunocompetent BDF1 mouse assessed as tumor growth inhibition at 30 mg/kg, po administered qd for 10 days measured on day 12 post last dose; assay type: functional; settings: read-out: TGI
In short: (§3)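 Immunocompetent BDF1 (DBA2 × C57Bl6j) mice were implanted with p388 cells and randomized after 2 days into vehicle (1% starch, n = 6) and two treatment groups (n = 5 each). Dosing was oral, once daily, for 10 days. Tumor size was measured by caliper at the end. Values are tumor size reduction relative to vehicle control.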

Mus musculus [13] = experiment: Toxicity in immunodeficient nude Balb/c mouse xenografted with human COLO320DM cells assessed as body weight change at 15 to 60 mg/kg, po administered qd for 10 days measured on days 12, 17 and 21 post last dose; settings: in vivo, 240 h
Cytochrome P450 2C19 = Cytochrome P450 2C19 (Homo sapiens, UniProt P33261); experiment: Inhibition of CYP2C19 in human liver microsomes using mephenytoin as substrate after 30 mins by LC-MS/MS analysis; assay type: ADME
Cytochrome P450 2C19, sequence (P33261 whole entry): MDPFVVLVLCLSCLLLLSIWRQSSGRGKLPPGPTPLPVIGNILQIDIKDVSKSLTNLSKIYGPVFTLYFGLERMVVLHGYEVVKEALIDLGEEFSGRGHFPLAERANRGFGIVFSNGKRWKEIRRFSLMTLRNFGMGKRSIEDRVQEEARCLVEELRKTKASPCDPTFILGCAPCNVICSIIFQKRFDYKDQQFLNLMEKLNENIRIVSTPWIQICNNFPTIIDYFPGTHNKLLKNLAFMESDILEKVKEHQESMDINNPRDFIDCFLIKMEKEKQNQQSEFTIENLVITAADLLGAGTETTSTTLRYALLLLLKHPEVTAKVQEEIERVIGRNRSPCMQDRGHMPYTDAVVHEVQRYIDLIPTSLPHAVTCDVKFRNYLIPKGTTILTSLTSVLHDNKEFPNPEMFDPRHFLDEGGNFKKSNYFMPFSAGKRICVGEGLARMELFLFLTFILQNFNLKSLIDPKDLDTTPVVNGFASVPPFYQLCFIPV

[14] = AUC (0 to t) in Beagle dog at 7 mg/kg, po measured up to 24 hrs postdose; assay type: ADME, organism-based, Canis lupus familiaris; parameters: time < 24 hr, dose 7 mg/kg, route oral; settings: in vivo
P388 [15] = experiment: Antitumor activity against mouse P388 cells allografted in immunocompetent BDF1 mouse assessed as tumor growth inhibition at 15 mg/kg, po administered qd for 10 days measured on day 12 post last dose; assay type: functional; settings: read-out: TGI; in short: as §3
[16] = Apparent permeability across apical to basolateral side in MDCK cells expressing human MDR1 at 10 uM after 2 hrs by LC/MS/MS analysis; assay type: ADME, cell-based, Canis lupus familiaris; settings: dog
[17] = target: cGMP-dependent protein kinase 1 (Homo sapiens) (UniProt Q13976); experiment: Inhibition of PRKG1 (unknown origin) at 10 uM after 60 mins in presence of [gamma-33P]-ATP by microplate scintillation counting; in short: as §1
cGMP-dependent protein kinase 1 (Homo sapiens), sequence (Q13976 whole entry): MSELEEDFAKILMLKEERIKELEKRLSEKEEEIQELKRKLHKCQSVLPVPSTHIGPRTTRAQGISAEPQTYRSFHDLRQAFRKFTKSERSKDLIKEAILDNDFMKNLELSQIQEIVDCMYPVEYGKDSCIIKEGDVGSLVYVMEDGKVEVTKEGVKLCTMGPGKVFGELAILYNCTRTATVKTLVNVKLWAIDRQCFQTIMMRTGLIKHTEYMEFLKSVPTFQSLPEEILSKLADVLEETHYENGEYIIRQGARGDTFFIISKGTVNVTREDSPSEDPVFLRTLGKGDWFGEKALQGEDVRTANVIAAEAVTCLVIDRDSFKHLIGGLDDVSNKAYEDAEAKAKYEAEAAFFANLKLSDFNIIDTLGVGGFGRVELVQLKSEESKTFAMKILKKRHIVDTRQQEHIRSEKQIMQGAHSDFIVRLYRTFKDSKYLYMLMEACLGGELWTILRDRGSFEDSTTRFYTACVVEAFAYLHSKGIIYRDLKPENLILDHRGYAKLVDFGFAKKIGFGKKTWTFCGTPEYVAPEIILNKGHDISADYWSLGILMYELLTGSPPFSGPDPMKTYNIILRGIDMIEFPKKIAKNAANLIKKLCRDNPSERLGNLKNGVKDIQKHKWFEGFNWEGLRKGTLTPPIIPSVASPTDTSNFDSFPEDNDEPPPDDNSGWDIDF

[18] = target: Poly [ADP-ribose] polymerase 1 (Homo sapiens, UniProt P09874); experiment: Inhibition of recombinant human PARP1 expressed in Escherichia coli using NAD+ as substrate after 10 mins by fluorescence assay
[19] = Cmax in ICR mouse at 5 mg/kg, po measured up to 24 hrs postdose; assay type: ADME, organism-based; parameters: dose 5 mg/kg, route oral; settings: in vivo
[20] = Cmax in Sprague-Dawley rat at 14 mg/kg, po measured up to 24 hrs postdose; assay type: ADME, organism-based; parameters: dose 14 mg/kg, route oral; settings: in vivo
[21] = Terminal half life in ICR mouse at 5 mg/kg, po measured up to 24 hrs postdose; assay type: ADME, organism-based; settings: in vivo, read-out: beta t1/2 (converted)
Mus musculus [22] = experiment: Toxicity in immunocompetent BDF1 mouse allografted with mouse P388 cells assessed as animal discomfort at 15 to 30 mg/kg, po administered qd for 10 days measured on day 12 post last dose; assay type: organism-based; settings: in vivo, 240 h
[23] = target: Protein mono-ADP-ribosyltransferase PARP16 (Homo sapiens, UniProt Q8N5Y8); experiment: Inhibition of human PARP16 using NAD+ as substrate by fluorescence assay
Protein mono-ADP-ribosyltransferase PARP16, sequence (Q8N5Y8 whole entry): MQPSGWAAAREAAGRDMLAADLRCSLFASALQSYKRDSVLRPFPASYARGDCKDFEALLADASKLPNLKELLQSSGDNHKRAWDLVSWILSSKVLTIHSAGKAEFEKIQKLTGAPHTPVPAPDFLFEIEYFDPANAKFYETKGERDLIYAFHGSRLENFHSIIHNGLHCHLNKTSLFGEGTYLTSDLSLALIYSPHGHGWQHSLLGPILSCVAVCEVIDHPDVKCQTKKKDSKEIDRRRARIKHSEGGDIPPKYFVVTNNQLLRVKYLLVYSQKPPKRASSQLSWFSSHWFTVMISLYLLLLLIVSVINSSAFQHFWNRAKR

Mus musculus [24] = experiment: Clearance in ICR mouse at 5 mg/kg, po measured up to 24 hrs; assay type: ADME, organism-based; settings: in vivo
[25] = AUC (0 to t) in ICR mouse at 5 mg/kg, po measured up to 24 hrs postdose; assay type: ADME, organism-based; parameters: time < 24 hr, dose 5 mg/kg, route oral; settings: in vivo
[26] = Oral bioavailability in ICR mouse at 5 mg/kg measured up to 24 hrs postdose; assay type: ADME, organism-based; settings: in vivo
[27] = Drug excretion in Sprague-Dawley rat feces at 7 mg/kg, iv or 14 mg/kg, po measured up to 24 hrs by LC-MS/MS; assay type: ADME, organism-based; settings: in vivo
COLO 320DM [28] = experiment: Antitumor activity against human COLO320DM cells xenografted in nude Balb/c mouse assessed as tumor growth inhibition at 30 mg/kg, po administered qd for 10 days measured on days 12, 17 and 21 post last dose; assay type: functional; settings: 240 h, read-out: TGI; in short: as §2
[29] = Apparent permeability across basolateral to apical side in MDCK cells expressing human MDR1 at 10 uM after 2 hrs by LC/MS/MS analysis; assay type: ADME, cell-based, Canis lupus familiaris; settings: dog
COLO 320DM [30] = experiment: Antitumor activity against human COLO320DM cells xenografted in nude Balb/c mouse assessed as tumor growth inhibition at 15 mg/kg, po administered qd for 10 days measured on days 12, 17 and 21 post last dose; assay type: functional; settings: 240 h, read-out: TGI; in short: as §2
[31] = AUC (0 to t) in Sprague-Dawley rat at 14 mg/kg, po measured up to 24 hrs postdose; assay type: ADME, organism-based; parameters: time < 24 hr, dose 14 mg/kg, route oral; settings: in vivo

For N#Cc1ccc2c(c1)[nH]c(=O)n2[C@H]1C[C@H](c2nnc(-c3ccncn3)n2-c2ccccc2Cl)C1, the clearance (Canis familiaris) was 2.33 mL/min/kg, the inhibition [1] was 52% and the pIC50 [2] was less than 5.00. For the same compound, the Drug excretion [3] was “Metabolite_Notdetected”, the pIC50 [4] was less than 4.00 and the pIC50 (Cytochrome P450 3A4) was 5.89. It also gave an inhibition in vivo at 60 mg/kg (COLO 320DM [5]) of 63%, a pIC50 [6] of less than 4.60 and a pIC50 [7] of less than 4.00. It also gave an inhibition [8] of 73%, a Cmax [9] of 5850 ng/mL and a half-life [10] of 4.7 h. For the same compound, the hepatocyte CLint at 3 µM [11] was 6.44 µL/min/1e6 cells, the inhibition in vivo at 30 mg/kg (P388 [12]) was 57% and the Activity (Mus musculus [13]) was “Non-Toxic”. It also gave a pIC50 (Cytochrome P450 2C19) of less than 4.60, an AUC(0-t) at 24 h [14] of 27100 ng·h/mL and an inhibition in vivo at 15 mg/kg (P388 [15]) of 32%. For the same compound, the Papp [16] was 5.3 ×10⁻⁷ cm/s, the inhibition [17] was 66% and the pIC50 [18] was less than 4.00. The Cmax [19] was 124 ng/mL, the Cmax [20] was 843 ng/mL and the half-life [21] was 1.5 h. For the same compound, the Activity (Mus musculus [22]) was “Non-Toxic”, the pIC50 [23] was less than 5.00 and the clearance (Mus musculus [24]) was 567 mL/min/kg. For the same compound, the AUC(0-t) at 24 h [25] was 145 ng·h/mL, the bioavailability [26] was 47% and the Drug excretion [27] was “Metabolite_Notdetected”. It also gave an inhibition in vivo at 30 mg/kg (COLO 320DM [28]) of 63%, a Papp [29] of 28.2 ×10⁻⁷ cm/s and an inhibition in vivo at 15 mg/kg (COLO 320DM [30]) of 53%. The AUC(0-t) at 24 h [31] was 2760 ng·h/mL.
